Assay results taken from ChEMBL document CHEMBL1138626, “Synthesis and biological evaluation of reversible inhibitors of IdeS, a bacterial cysteine protease and virulence determinant” (Bioorg Med Chem, 2009).
The source made the active and inactive calls. The rule behind the calls is not given here.

system: Streptococcus pyogenes; experiment: Inhibition of Streptococcus pyogenes IdeS assessed as blockade of enzyme-mediated degradation of human polyclonal immunoglobulin G by SDS-PAGE method
Procedure, shortened: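 IdeS expressed in E. coli and purified, diluted in PBS pH 7.4 (1 mg/mL), preincubated 30 min at room temperature in the dark with compound in DMSO (10 mg/mL stock, 100× excess). Human polyclonal IgG (1 mg/mL in PBS) then added, 1 h at 37 °C. Samples boiled in reducing SDS sample buffer (4% SDS, 5% 2-mercaptoethanol), cleavage read on 4–20% SDS–PAGE.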

Activity	Compound
inactive	Cc1ccc(S(=O)(=O)N[C@@H](CCCCNC(=O)OC(C)(C)C)COS(=O)(=O)c2ccc(C)cc2)cc1
Active	Cc1ccc(S(=O)(=O)N[C@H](CC=O)CCCCNC(=O)OC(C)(C)C)cc1
inactive	CCCC[C@@H](CO)NS(=O)(=O)c1ccc(C)cc1
inactive	Cc1ccc(S(=O)(=O)N[C@@H](CCCCN)CN=[N+]=[N-])cc1
inactive	Cc1ccc(S(=O)(=O)N[C@@H](CCCCNC(=O)OC(C)(C)C)CN=[N+]=[N-])cc1
inactive	Cc1ccc(S(=O)(=O)N[C@H](CO)CCCCNC(=O)OC(C)(C)C)cc1
Active	CCCC[C@@H](CC=O)NS(=O)(=O)c1ccc(C)cc1
inactive	Cc1ccc(S(=O)(=O)N[C@H](CO)CCCCN)cc1
Active	CCCC[C@@H](CC#N)NS(=O)(=O)c1ccc(C)cc1

More lines, now with the values behind:

Compound	Activity
Cc1ccc(S(=O)(=O)N[C@H](CN=[N+]=[N-])Cc2ccccc2)cc1	Active
Cc1ccc(S(=O)(=O)N[C@H](CO)Cc2ccccc2)cc1	inactive
Cc1ccc(S(=O)(=O)N2C[C@@H]2C(C)C)cc1 (stereo partly drawn)	inactive
Cc1ccc(S(=O)(=O)N[C@H](CN=[N+]=[N-])C(C)C)cc1	Active
Cc1ccc(S(=O)(=O)N[C@H](CC=O)Cc2ccccc2)cc1	Active
Cc1ccc(S(=O)(=O)N[C@@H](Cc2ccccc2)C(=O)CCl)cc1	Active
Cc1ccc(S(=O)(=O)N[C@H](COS(=O)(=O)c2ccc(C)cc2)Cc2ccccc2)cc1	inactive
Cc1ccc(S(=O)(=O)N[C@H](COS(=O)(=O)c2ccc(C)cc2)C(C)C)cc1	inactive
CCCC[C@@H](CN=[N+]=[N-])NS(=O)(=O)c1ccc(C)cc1	Active
Cc1ccc(S(=O)(=O)N[C@@H](CCCCN)C(=O)CCl)cc1	Active
Cc1ccc(S(=O)(=O)NC(CC=O)C(C)C)cc1 (single isomer, unassigned)	Active
CCCC[C@@H](COS(=O)(=O)c1ccc(C)cc1)NS(=O)(=O)c1ccc(C)cc1	inactive
CCCC[C@H]1CN1S(=O)(=O)c1ccc(C)cc1 (stereo partly drawn)	inactive
Cc1ccc(S(=O)(=O)N[C@H](CO)C(C)C)cc1	inactive
